Experimental findings from ChEMBL document CHEMBL1137229, “Structural characterization and pharmacology of a potent (Cys101-Cys119, Cys110-Cys117) bicyclic agouti-related protein (AGRP) melanocortin receptor antagonist” (J Med Chem, 2004) are described below.

For orientation: IC50 means the concentration that inhibits the measured activity by half. Read a high IC50 as lower potency. As a reminder, the EC50 is the concentration at which the effect is half-maximal. High values mean lower potency in that assay, low ones higher potency in that assay.

Experiment [1] addresses T1, Melanocortin receptor 3 (Mus musculus, UniProt P33033). In words: Antagonistic activity against mouse Melanocortin 3 Receptor. The experiment is classed as functional. Particulars: read-out: pA2 (converted). Summed up: (§1)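 Same HEK-293 CRE/β-galactosidase cAMP reporter system as the agonist assay, with a 6 h stimulation in IBMX-containing medium and normalization to protein and forskolin. Antagonism measured as the dose-dependent shift of the MTII agonist response, ligand up to 10 μM. pA2 derived by Schild analysis. Mean ± SEM of at least three independent experiments.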

Experiment [2] has as its target T1, Melanocortin receptor 3. The experiment can be described thus: Displacement of [125I]-hAGRP(87-132) from mouse Melanocortin 3 Receptor. Summed up:
(§2)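 Whole HEK-293 cells stably expressing mouse receptor, plated a day before at 0.1–0.3 × 10^6 cells/well. Chloramine-T-iodinated [125I]hAGRP(87–132) at 100000 cpm/well displaced by ligand. Nonspecific binding defined with 10^-6 M hAGRP(87–132). IC50 from nonlinear least-squares fit, or percent specific binding displaced at 10 μM. Duplicate points, at least two independent experiments, SD reported.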
Background: Loss of bound radioactivity is the signal in a displacement assay; it reports binding, not function.

The target of experiment [3] is T2, Melanocortin receptor 4 (Mus musculus, UniProt P56450). The experiment can be described thus: Displacement of [125I]-hAGRP(87-132) from mouse Melanocortin 4 Receptor. Summed up: as §2
The target in experiment [4] is T2, Melanocortin receptor 4. The experiment can be described thus: Antagonistic activity against mouse Melanocortin 4 Receptor. In kind it is functional. Particulars: read-out: pA2 (converted). Summed up:
as §1

The target of experiment [5] is Melanocyte-stimulating hormone receptor (Mus musculus, UniProt Q01727). The experiment can be described thus: Agonistic activity against mouse Melanocortin 1 Receptor. The experiment is classed as functional. Summed up: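 HEK-293 cells stably expressing the receptor (G418 selection), transiently transfected with a CRE/β-galactosidase reporter. Lysates read with ONPG at OD405 and normalized to protein content and forskolin (10^-4 M) response. EC50 from nonlinear least-squares fit, at least three independent experiments.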

Bridge positions count the residues as written; N and C are the ends. Peptide text beside a SMILES is read from it.

T1 sequence (P33033 whole entry): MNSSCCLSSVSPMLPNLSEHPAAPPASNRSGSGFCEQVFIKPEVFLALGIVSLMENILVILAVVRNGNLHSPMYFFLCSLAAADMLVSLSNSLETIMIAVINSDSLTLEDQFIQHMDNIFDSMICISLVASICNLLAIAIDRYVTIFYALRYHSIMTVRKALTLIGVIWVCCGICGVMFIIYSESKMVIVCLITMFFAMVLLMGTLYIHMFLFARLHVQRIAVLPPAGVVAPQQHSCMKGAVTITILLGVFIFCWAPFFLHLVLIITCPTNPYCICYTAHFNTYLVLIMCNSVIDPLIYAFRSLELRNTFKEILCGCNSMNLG
T2 sequence (P56450 whole entry): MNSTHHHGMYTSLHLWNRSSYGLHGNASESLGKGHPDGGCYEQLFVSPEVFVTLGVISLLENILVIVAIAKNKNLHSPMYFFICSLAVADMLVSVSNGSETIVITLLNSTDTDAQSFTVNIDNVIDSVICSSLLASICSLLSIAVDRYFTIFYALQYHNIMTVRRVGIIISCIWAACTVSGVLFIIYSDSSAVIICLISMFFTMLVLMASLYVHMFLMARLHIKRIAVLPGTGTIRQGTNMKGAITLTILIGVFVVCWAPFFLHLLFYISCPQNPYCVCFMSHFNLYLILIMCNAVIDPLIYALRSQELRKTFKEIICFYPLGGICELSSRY
Melanocyte-stimulating hormone receptor, sequence (Q01727 whole entry): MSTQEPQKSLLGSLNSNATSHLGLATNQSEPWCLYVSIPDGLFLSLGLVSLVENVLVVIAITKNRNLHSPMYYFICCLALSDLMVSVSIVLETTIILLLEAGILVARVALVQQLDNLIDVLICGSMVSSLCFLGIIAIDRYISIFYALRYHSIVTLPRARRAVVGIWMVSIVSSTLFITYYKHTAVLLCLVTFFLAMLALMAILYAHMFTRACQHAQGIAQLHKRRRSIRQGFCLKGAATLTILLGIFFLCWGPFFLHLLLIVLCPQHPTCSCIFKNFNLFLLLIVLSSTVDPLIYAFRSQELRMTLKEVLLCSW

As for `CC[C@@H]1NC(=O)[C@H](N)CSSC[C@@H](C(=O)N[C@@H](CCCN=C(N)N)C(=O)N[C@@H](CCCCN)C(=O)N[C@@H](CC(C)C)C(=O)O)NC(=O)[C@H](Cc2ccc(O)cc2)NC(=O)[C@H]2CSSC[C@H](NC(=O)[C@@H](Cc3ccc(O)cc3)NC(=O)[C@H](CC)NC(=O)[C@H]([C@@H](C)O)NC(=O)[C@@H](C)NC(=O)[C@H](CC)NC(=O)[C@@H]3CCCN3C(=O)[C@@H](CC(=O)O)NC1=O)C(=O)N[C@H](CCCN=C(N)N)C(=O)N[C@@H](Cc1ccccc1)C(=O)N[C@H](Cc1ccccc1)C(=O)N[C@@H](CC(N)=O)C(=O)N[C@H](C)C(=O)N[C@@H](Cc1ccccc1)C(=O)N2`, the Kb in experiment [1] is 158 nM. Further, the IC50 in experiment [2] was determined as 140 nM.

`CC[C@@H]1NC(=O)[C@H]([C@@H](C)O)NC(=O)[C@H](C)NC(=O)[C@H](CC)NC(=O)[C@@H]2CCCN2C(=O)[C@H](CC(=O)O)NC(=O)[C@H](CC)NC(=O)[C@@H](N)CSSC[C@@H](C(=O)N[C@@H](CCCN=C(N)N)C(=O)N[C@@H](CCCCN)C(=O)N[C@@H](CC(C)C)C(=O)O)NC(=O)[C@H](Cc2ccc(O)cc2)NC(=O)[C@@H]2CSSC[C@H](NC(=O)[C@H](Cc3ccc(O)cc3)NC1=O)C(=O)N[C@@H](CCCN=C(N)N)C(=O)N[C@@H](Cc1ccccc1)C(=O)N[C@@H](Cc1ccccc1)C(=O)N[C@@H](CC(N)=O)C(=O)N[C@@H](C)C(=O)N[C@@H](Cc1ccccc1)C(=O)N2` returned an IC50 in experiment [3] of 10 nM. Moreover, the Kb in experiment [4] was 31.6 nM. The compound further registered an EC50 in experiment [5] of 1460 nM.

Take `C[C@@H]1NC(=O)[C@H](CC(N)=O)NC(=O)[C@H](Cc2ccccc2)NC(=O)[C@H](Cc2ccccc2)NC(=O)[C@H](CCCNC(=N)N)NC(=O)[C@@H](NC(=O)[C@@H](N)Cc2ccc(O)cc2)CSSC[C@@H](C(=O)N[C@@H](Cc2ccc(O)cc2)C(N)=O)NC(=O)[C@H](Cc2ccccc2)NC1=O` (H-YCRFFNAFCY-NH2; disulfide 2-9): the 50% inhibitory concentration (IC50) in experiment [3] amounted to 275 nM; in experiment [2], 11700 nM. The Kb in experiment [4] is 158 nM. Besides, the EC50 in experiment [5] was 5120 nM.
